Laboratory results from ChEMBL document CHEMBL4364270, “Structure-activity relationship studies on Bax activator SMBA1 for the treatment of ER-positive and triple-negative breast cancer” (Eur J Med Chem, 2019).
Calls of active or inactive are those of the source. The calls are words filed in the database; no cut-off is given here.

Columns and labels:
MDA-MB-231 [1] = assay: Antiproliferative activity against triple negative human MDA-MB-231 cells assessed as reduction in cell growth incubated for 48 hrs by MTT assay; format: functional, cell-based; details: MDA-MB-231, 48 h
Summary of the method: (§1)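 MTT viability: MCF-7 and MDA-MB-231 seeded 1×10^4 cells/well, exposed to DMSO or 0.01-100 μM for 48 h; MTT (5 mg/mL in PBS) added 4 h, formazan dissolved in DMSO, OD 550 nm; quadruplicate wells; IC50 fitted for compounds giving >50% inhibition at 10 µM; at least three independent experiments.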

MDA-MB-231 [2] = assay: Induction of apoptosis in triple negative human MDA-MB-231 cells assessed as upregulation of caspase3 cleavage incubated for 48 hrs by Western blot analysis; format: functional, cell-based
MCF7 [3] = assay: Antiproliferative activity against adriamycin-resistant human MCF7 cells assessed as reduction in cell growth incubated for 72 hrs by MTT assay; format: functional, cell-based
Summary of the method: (§2)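 MTT viability after 72 h exposure at indicated concentrations; cells seeded at 1×10^3 cells/well (T47D, MDA-MB-468, MCF-10A, MCF-7/ADR) in 96-well plates; quadruplicate wells, independently repeated three times; IC50 as mean ± SE of at least three experiments.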

MCF7 [4] = assay: Induction of apoptosis in ER-positive human MCF7 cells assessed as downregulation of cyclin D1 level incubated for 48 hrs by Western blot analysis; format: functional, cell-based
Summary of the method: (§3)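 Western blot: cells harvested after treatment, lysates quantified by Bradford (BSA standard), 30 µg protein resolved by SDS-PAGE, transferred to PVDF, blocked in 5% nonfat milk, probed overnight with anti-PARP-1, anti-cleaved PARP-1 or anti-cyclin D1 (1:1,000) and β-actin loading control; ECL visualization.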

MCF7 [5] = assay: Antiproliferative activity against ER-positive human MCF7 cells assessed as reduction in cell growth incubated for 48 hrs by MTT assay; format: functional, cell-based; details: MCF7, 48 h; summary of the method: as §1
MCF7 [6] = assay: Antiproliferative activity against ER-positive human MCF7 cells assessed as reduction in cell viability at 10 uM incubated for 48 hrs by MTT assay relative to control; format: functional; details: MCF7, 48 h; summary of the method: as §1
MCF7 [7] = assay: Inhibition of colony formation in ER-positive human MCF7 cells at 1 uM supplemented with fresh medium containing compound every 72 hrs for 2 weeks by crystal violet staining based assay; format: functional, cell-based
Summary of the method: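 Clonogenic assay: 800 cells per well seeded, treated after 24 h with 1 μM or DMSO vehicle, medium with compound renewed every 72 h for 2 weeks; PBS wash, 0.01% crystal violet 10 min, whole-well density digitally quantified; triplicate, one-way ANOVA, SD error bars.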

MDA-MB-468 [8] = assay: Antiproliferative activity against triple negative human MDA-MB-468 cells assessed as reduction in cell growth at 1 uM incubated for 72 hrs by MTT assay relative to control; format: functional; details: MDA-MB-468, 72 h; summary of the method: as §2
MCF7 [9] = assay: Induction of apoptosis in ER-positive human MCF7 cells assessed as upregulation of PARP1 cleavage incubated for 48 hrs by Western blot analysis; format: functional, cell-based; summary of the method: as §3
MDA-MB-231 [10] = assay: Antiproliferative activity against triple negative human MDA-MB-231 cells assessed as reduction in cell growth at 1 uM incubated for 48 hrs by MTT assay relative to control; format: functional; details: MDA-MB-231, 48 h; summary of the method: as §1
[11] = biological target: Apoptosis regulator BAX (Homo sapiens) (UniProt Q07812); assay: Activation of Bax in ER-positive human MCF7 cells assessed as increase in active Bax 6A7 isoform protein level at 5 uM incubated upto 48 hrs by Western blot analysis; format: cell-based
Sequence of Apoptosis regulator BAX (Homo sapiens) (Q07812 whole entry, canonical isoform): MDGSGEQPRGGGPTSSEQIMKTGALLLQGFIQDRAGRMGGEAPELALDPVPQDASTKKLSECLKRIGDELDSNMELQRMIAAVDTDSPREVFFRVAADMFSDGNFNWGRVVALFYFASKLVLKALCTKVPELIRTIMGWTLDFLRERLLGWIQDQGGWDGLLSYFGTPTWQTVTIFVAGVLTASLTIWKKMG
Summary of the method: (§4)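 Western blot of MCF-7 (and MDA-MB-231 for cytosolic fractions) cells exposed to 5 μM over 0-48 h; 30 µg protein per lane on SDS-PAGE, PVDF transfer, 5% milk block, overnight primary antibodies (total Bax, p-Bax, active Bax 6A7, cytochrome C), ECL detection; cytosolic fraction used for cytochrome c and Bax.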

MDA-MB-231 [12] = assay: Antitumor activity against triple-negative human MDA-MB-231 cells xenografted in mouse assessed as reduction in tumor growth at 2.5 mg/kg, ip administered once daily for 7 days; format: functional; details: MDA-MB-231, ip, 168 h, read-out: GI
Summary of the method: (§5)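 Female nude mice (6 weeks) given 2.5×10^6 MDA-MB-231 cells in PBS into third mammary fat pad, randomized into four groups; at 200 mm³ tumor volume dosed i.p. daily for 7 days in 50% DMSO/50% PEG vehicle; tumor volume (0.5×L×W²) and body weight measured daily; one-way ANOVA.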

[13] = Toxicity in mouse xenografted with triple-negative human MDA-MB-231 cells assessed as slight reduction in body weight at 2.5 mg/kg, ip administered once daily for 7 days; format: organism-based; details: in vivo, 168 h; summary of the method: as §5
MDA-MB-231 [14] = assay: Induction of apoptosis in triple negative human MDA-MB-231 cells assessed as appearance of concentrated dense granules at 5 to 10 uM incubated for 24 hrs by Hoechst 33342 staining based fluorescence microscopy; format: functional, cell-based
Summary of the method: (§6)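 Cells on coverslips (2.5×10^5/well) treated with DMSO or 5 and 10 μM for 24 h, washed in binding buffer, stained 15 min with FITC-annexin V, ethidium homodimer III and Hoechst 33342, mounted and imaged by fluorescence microscopy (DAPI filter) from center and peripheral regions.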

MDA-MB-231 [15] = assay: Induction of apoptosis in triple-negative human MDA-MB-231 cells assessed as downregulation of cyclin D1 level incubated for 48 hrs by Western blot analysis; format: functional, cell-based; summary of the method: as §3
[16] = biological target: Apoptosis regulator BAX (Homo sapiens) (UniProt Q07812); assay: Activation of Bax in ER-positive human MCF7 cells assessed as increase in cytosolic cytochrome C level at 5 uM incubated for 48 hrs by Western blot analysis; format: cell-based; summary of the method: as §4
[17] = biological target: Apoptosis regulator BAX (Homo sapiens) (UniProt Q07812); assay: Activation of Bax in triple-negative human MDA-MB-231 cells assessed as increase in cytosolic cytochrome C level at 5 uM incubated for 48 hrs by Western blot analysis; format: cell-based; summary of the method: as §4
T47D [18] = assay: Antiproliferative activity against ER-positive human T47D cells assessed as reduction in cell growth at 1 uM incubated for 72 hrs by MTT assay relative to control; format: functional; summary of the method: as §2
T47D [19] = assay: Antiproliferative activity against ER-positive human T47D cells assessed as reduction in cell growth incubated for 72 hrs by MTT assay; format: functional, cell-based; summary of the method: as §2
MDA-MB-468 [20] = assay: Antiproliferative activity against triple negative human MDA-MB-468 cells assessed as reduction in cell growth incubated for 72 hrs by MTT assay; format: functional, cell-based; details: MDA-MB-468, 72 h; summary of the method: as §2
[21] = biological target: Apoptosis regulator BAX (Homo sapiens) (UniProt Q07812); assay: Activation of Bax in ER-positive human MCF7 cells assessed as reduction in Bax phosphorylation at Ser184 at 5 uM incubated upto 48 hrs by Western blotting analysis; format: cell-based; details: TDE = time-dependent effect; summary of the method: as §4
MCF7 [22] = assay: Induction of apoptosis in ER-positive human MCF7 cells assessed as appearance of concentrated dense granules at 5 to 10 uM incubated for 24 hrs by Hoechst 33342 staining based fluorescence microscopy; format: functional, cell-based; summary of the method: as §6
MCF7 [23] = assay: Induction of apoptosis in ER-positive human MCF7 cells assessed as upregulation of caspase3 cleavage incubated for 48 hrs by Western blot analysis; format: functional, cell-based
MDA-MB-231 [24] = assay: Antiproliferative activity against triple negative human MDA-MB-231 cells assessed as reduction in cell growth at 10 uM incubated for 48 hrs by MTT assay relative to control; format: functional; details: MDA-MB-231, 48 h; summary of the method: as §1
MCF7 [25] = assay: Induction of apoptosis in ER-positive human MCF7 cells assessed as increase in total Bax protein level at 5 uM incubated upto 48 hrs by Western blot analysis; format: functional, cell-based; summary of the method: as §4

Question: What does the source list for `NCCOc1ncccc1C=C1c2ccccc2-c2ccc([N+](=O)[O-])cc21`?
Answer: IC50 (MDA-MB-231 [1]): 70 nM; Activity (MDA-MB-231 [2]): Dose-dependent effect; inhibition (MCF7 [3]): Dose-dependent effect; Activity (MCF7 [4]): Dose-dependent effect; IC50 (MCF7 [5]): 60 nM; inhibition at 10 µM (MCF7 [6]): > 50%; inhibition (MCF7 [7]): Active; inhibition at 1 µM (MDA-MB-468 [8]): > 50%; Activity (MCF7 [9]): Dose-dependent effect; inhibition at 1 µM (MDA-MB-231 [10]): > 50%; Activity [11]: Active; inhibition in vivo at 2.5 mg/kg (MDA-MB-231 [12]): 55%; Activity [13]: Toxic; Activity (MDA-MB-231 [14]): Active; Activity (MDA-MB-231 [15]): Dose-dependent effect; Activity [16]: Active; Activity [17]: Active; inhibition at 1 µM (T47D [18]): > 50%; IC50 (T47D [19]): 1200 nM; IC50 (MDA-MB-468 [20]): 1610 nM; inhibition [21]: Tde; Activity (MCF7 [22]): Active; Activity (MCF7 [23]): Dose-dependent effect; inhibition at 10 µM (MDA-MB-231 [24]): > 50%; Activity (MCF7 [25]): Active
